# Results from different studies.
# Each line is one published result; the experiments were not run side by side.
# Target: Casein kinase II subunit alpha' (CSNK2A2, Homo sapiens, UniProt P19784)
Structure (SMILES),test,conditions,quantity,value
Cc1nn(C)cc1-c1nc2c(N3CCN(Cc4ccc(Cl)cc4)CC3)c(Cl)cnc2[nH]1,"binding, competition with immobilised ligand",1 µM,remaining binding,67%
COc1ncccc1-c1cnn2ccc(N3CCN(C(=O)OC(C)C)CC3)nc12,"binding, competition with immobilised ligand",1 µM,remaining binding,62%
Cn1cc(-c2cc(F)cc(N3CCn4c(cc5c4CCCC5)C3=O)c2CO)cc(Nc2ccc(N3CCN(C4COC4)CC3)cn2)c1=O,"enzyme activity, inhibitor",0.1 µM,inhibition,1%
Cn1cncc1[C@@](O)(COc1ccc(C#N)cc1-c1ccc(OC(F)(F)F)cc1)c1ccc(C#N)cc1,"cell-free assay, competition with immobilised ligand",1 µM,remaining binding,100%
Nc1ncc(-c2nc(N3CCOCC3)nc(N3CCOCC3)n2)c(C(F)F)n1,"binding, competition with immobilised ligand",10 µM,remaining binding,69%
C#Cc1n[nH]c2c(-c3cn([C@@H](C)c4ccccn4)c(=O)[nH]c3=O)cc(F)cc12,"enzyme activity, inhibitor",0.1 µM,inhibition,3.3%
CN[C@@H]1C[C@H]2O[C@@](C)([C@@H]1OC)n1c3ccccc3c3c4c(c5c6ccccc6n2c5c31)C(=O)NC4,"enzyme activity, inhibitor",0.5 µM,activity vs control,66.6%
Cn1cc(-c2cccc(N3CCc4c(sc5c4CC(C)(C)C5)C3=O)c2CO)cc(Nc2ccncn2)c1=O,"enzyme activity, inhibitor",1 µM,inhibition,4%
C#Cc1n[nH]c2c(-c3cn([C@@H](C)c4ccccc4)c(=O)[nH]c3=O)cc(F)cc12,"enzyme activity, inhibitor",0.1 µM,inhibition,1.5%
O=c1[nH]c2ccccc2n1C1CCN(Cc2ccc(-c3[nH]c4cc5ncnc5cc4nc3-c3ccccc3)cc2)CC1,cell-free assay,0.5 µM,remaining signal,101%
